Read-outs that look alike come from different tables or passages of the source. One block for each compound: values may come before it.
Legend:
[1] = target: V105Y (Homo sapiens, UniProt Q8WWM9, V105Y); assay: UV-Vis difference spectroscopy titration of ferric cytoglobin; assay type: binding; conditions: SD, n = 3
Outline: (§1)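 Sodium oleate stocks (50 mM in water, −20 °C) were diluted in buffer before use. Ferric globin (5–15 μM) in 100 mM sodium phosphate, pH 7.4, 25 °C was titrated with 200 μM–5 mM stocks to about 60–1500 μM oleate. The max–min difference-spectrum amplitude was plotted against oleate, and KD came from a 1:1 quadratic fit. At least triplicate, with ≥2 protein batches; mean ± SD.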

[2] = target: T1, H81Q (Homo sapiens, UniProt Q8WWM9, H81Q); assay: as above; assay type: binding; conditions: SD, n = 3
Outline: as §1

[3] = target: R84E (Homo sapiens, UniProt Q8WWM9, R84E); assay: as above; assay type: binding; conditions: SD, n = 3
Outline: as §1

[4] = target: T2, H81A (Homo sapiens, UniProt Q8WWM9, H81A); assay: as above; assay type: binding; conditions: SD, n = 3
Outline: as §1

[5] = target: T3, H81W (Homo sapiens, UniProt Q8WWM9, H81W); assay: as above; assay type: binding; conditions: SD, n = 3
Outline: as §1

[6] = target: T91D (Homo sapiens, UniProt Q8WWM9, T91D); assay: as above; assay type: binding; conditions: SD, n = 3
Outline: as §1

[7] = target: L108Q (Homo sapiens, UniProt Q8WWM9, L108Q); assay: as above; assay type: binding; conditions: SD, n = 3
Outline: as §1

[8] = target: T4, K116E (Homo sapiens, UniProt Q8WWM9, K116E); assay: as above; assay type: binding; conditions: SD, n = 3
Outline: as §1

[9] = target: T5, H81L (Homo sapiens, UniProt Q8WWM9, H81L); assay: as above; assay type: binding; conditions: SD, n = 3
Outline: as §1

[10] = cited from earlier work
[11] = target: T3, H81W; assay: UV-Vis difference spectroscopy titration of ferric cytoglobin; assay type: binding; conditions: SD, n = 3; remark: listed apart in the source
[12] = target: T2, H81A; assay: as above; assay type: binding; conditions: SD, n = 3; remark: listed apart in the source
[13] = target: T5, H81L; assay: as above; assay type: binding; conditions: SD, n = 3; remark: listed apart in the source
[14] = target: T1, H81Q; assay: as above; assay type: binding; conditions: SD, n = 3; remark: listed apart in the source
[15] = target: T4, K116E; assay: as above; assay type: binding; conditions: SD, n = 3; remark: listed apart in the source
[16] = target: T6, Wild-type Cygb (Homo sapiens, UniProt Q8WWM9); assay: as above; assay type: binding; conditions: SD, n = 3
[17] = target: T1, H81Q; assay: UV-Vis difference spectroscopy titration of ferric cytoglobin; assay type: binding; conditions: SD, n = 3; remark: listed apart in the source
Outline: (§2)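 Ferric globin (5–15 μM) was titrated with imidazole stocks (1–100 mM) to about 100–15000 μM final. Buffer was 100 mM sodium phosphate, pH 7.4, at 25 °C. UV-Vis difference spectra were taken, and the max–min absorbance difference was plotted against ligand. KD came from a 1:1 quadratic binding fit. At least triplicate, with ≥2 protein batches; mean ± SD.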

[18] = target: T2, H81A; assay: as above; assay type: binding; conditions: SD, n = 3; remark: listed apart in the source
Outline: as §2

[19] = target: T3, H81W; assay: as above; assay type: binding; conditions: SD, n = 3; remark: listed apart in the source
Outline: as §2

[20] = target: T6, Wild-type Cygb; assay: as above; assay type: binding; conditions: SD, n = 3; remark: listed apart in the source
Outline: as §2

[21] = target: T5, H81L; assay: as above; assay type: binding; conditions: SD, n = 3; remark: listed apart in the source
Outline: as §2

[22] = 37°C, 100 mM sodium phosphate, pH 7.4

T3 sequence (Q8WWM9 whole entry H81W): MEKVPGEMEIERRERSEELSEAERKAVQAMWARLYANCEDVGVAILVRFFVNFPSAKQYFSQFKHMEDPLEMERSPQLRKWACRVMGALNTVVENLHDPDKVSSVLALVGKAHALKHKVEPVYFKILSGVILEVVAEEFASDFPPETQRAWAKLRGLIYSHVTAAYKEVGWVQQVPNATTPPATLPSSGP
T5 sequence (Q8WWM9 whole entry H81L): as the sequence (Q8WWM9 whole entry H81W) above, with W81L counted along it
T2 sequence (Q8WWM9 whole entry H81A): as the sequence (Q8WWM9 whole entry H81W) above, with W81A counted along it
T1 sequence (Q8WWM9 whole entry H81Q): as the sequence (Q8WWM9 whole entry H81W) above, with W81Q counted along it
T6 sequence (Q8WWM9 whole entry): as the sequence (Q8WWM9 whole entry H81W) above, with W81H counted along it
T4 sequence (Q8WWM9 whole entry K116E): as the sequence (Q8WWM9 whole entry H81W) above, with W81H, K116E counted along it
R84E, sequence (Q8WWM9 whole entry R84E): as the sequence (Q8WWM9 whole entry H81W) above, with W81H, R84E counted along it
T91D, sequence (Q8WWM9 whole entry T91D): as the sequence (Q8WWM9 whole entry H81W) above, with W81H, T91D counted along it
V105Y, sequence (Q8WWM9 whole entry V105Y): as the sequence (Q8WWM9 whole entry H81W) above, with W81H, V105Y counted along it
L108Q, sequence (Q8WWM9 whole entry L108Q): as the sequence (Q8WWM9 whole entry H81W) above, with W81H, L108Q counted along it

Kd [1]: 4.8 ± 3.2 µM | Kd [2]: 46 ± 8 µM | Kd [3]: 170 ± 90 µM | Kd [4]: 24 ± 2 µM | Kd [5]: 32 ± 10 µM | Kd [6]: 5.7 ± 1.4 µM | Kd [7]: 14 ± 3 µM | Kd [8]: 62 ± 23 µM | Kd [9]: 36 ± 13 µM
Compound: CCCCCCCC/C=C\CCCCCCCC(=O)O [Oleic acid, oleic acid (18:1 cis-9), added as sodium oleate]

Compound: Myoglobin F43H/H64A: myoglobin double mutant Phe43(CD1) to His and His64 to Ala [reference compound]
Nitrite reductase reaction rate constant ([10]; Mb values determined at 25°C): 49.8 ± 1.5^c M^−1s^−1

Kd [11]: 140 ± 10 µM | Kd [12]: 1520 ± 890 µM | Kd [13]: 950 ± 80 µM | Kd [14]: 250 ± 10 µM | Kd [15]: 185000 ± 13000 µM | Kd [16]: 1590 ± 740 µM
Compound: CCCCCCCC(=O)O [Octanoic acid, octanoic acid, added as sodium octanoate]

Compound: c1c[nH]cn1 [Imidazole, imidazole]
Kd [17]: 15.3 ± 11 µM | Kd [18]: 10.6 ± 6.2 µM | Kd [19]: 7.3 ± 0.9 µM | Kd [20]: 820 ± 150 µM | Kd [21]: 23.5 ± 4.4 µM

Compound: Hemoglobin T-State: hemoglobin in the T-state [reference compound]
Nitrite reductase reaction rate constant [10, 22]: 0.12^a M^−1s^−1

Compound: Myoglobin Wild-type: wild-type myoglobin [reference compound]
Nitrite reductase reaction rate constant ([10]; Mb values determined at 25°C): 5.6 ± 0.6^b M^−1s^−1

Compound: Myoglobin F43H: myoglobin mutant with histidine instead of Phe43(CD1) [reference compound]
Nitrite reductase reaction rate constant ([10]; Mb values determined at 25°C): 1.4 ± 0.1^c M^−1s^−1

Compound: Hemoglobin R-State: hemoglobin in the R-state [reference compound]
Nitrite reductase reaction rate constant [10, 22]: 6.0^a M^−1s^−1

Compound: Myoglobin H64A: myoglobin distal histidine His64 to Ala mutant [reference compound]
Nitrite reductase reaction rate constant ([10]; Mb values determined at 25°C): 1.8 ± 0.3^b M^−1s^−1
